Test results: ChEMBL document CHEMBL4689842, “EUbOPEN Chemogenomics Library wave 1” (2021)
“And” between values parts separate entries of the source, which are not always exact repeats. Identical values can stand only once.

What was measured:
Fibroblast = assay: Multiplex assay against human fibroblast; format: toxicity, cell-based; details: 10 µM, compound concentration 10 uM
Procedure, shortened: (§1)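 Cells stained live at seeding with Hoechst33342, BioTracker Green Microtubule Cytoskeleton Dye, MitoTracker Red and Annexin V Alexa Fluor 680 were imaged on a CQ1 microscope at 37°C and 5% CO2 after compound addition. Their classification by CellPathfinder machine-learning gating ran from Hoechst high-intensity objects versus normal cells, to healthy, pyknosed or fragmented nuclei among normal cells, to mitotic or apoptotic among pyknosed cells. Tubulin, mitochondrial-mass and membrane-permeability phenotypes are per cents of healthy-nucleus cells.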

HEK-293T = assay: Multiplex assay against HEK293T; format: toxicity, cell-based; details: human, 10 µM, compound concentration 10 uM; procedure, shortened: as §1;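 for Population Tubulin-Different-Phenotype (%): share of the cells with healthy nuclei that show this phenotype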

Q: Which “Population Apoptotic (%)” value (Fibroblast; 12 h, replicate 1) does the source give for `C1=N/C2=N/c3ccc(OCCN4CCCC4)c(c3)COC/C=C\COCc3cccc(c3)C(=C1)N2` here?
A: 82% and 50% and 69%

Q: What about the “Population Fragmented Nuclei (%)” value (Fibroblast; 12 h, replicate 1) of the same compound?
A: 23% and 19% and 32%

Q: What about the “Population Hoechst High Intensity Objects (%)” value (Fibroblast; 12 h, replicate 1) of the same compound?
A: 13% and 8% and 12%

Q: And the “Population Membrane Permeable-Phenotype (%)” value (Fibroblast; 12 h, replicate 1)?
A: 0% and 2% and 3%

Q: And the “Population Mitotic Cells (%)” value (Fibroblast; 12 h, replicate 1)?
A: 17% and 49% and 30%

Q: And the “Population Normal (%)” value (Fibroblast; 12 h, replicate 1)?
A: 86% and 91% and 87%

Q: And the “Population Apoptotic (%)” value (Fibroblast; 12 h, replicate 2)?
A: 68% and 44% and 90%

Q: And the “Population Fragmented Nuclei (%)” value (Fibroblast; 12 h, replicate 2)?
A: 66% and 46% and 29%

Q: And the “Population Normal (%)” value (Fibroblast; 12 h, replicate 2)?
A: 60% and 68% and 89%

Q: And the “Population Pyknosed Nuclei (%)” value (Fibroblast; 12 h, replicate 2)?
A: 24% and 18% and 53%

Q: What about the “Total Cell Count” value (Fibroblast; 12 h, replicate 2) of the same compound?
A: 108 and 72 and 71

Q: And the “Population Apoptotic (%)” value (Fibroblast; 24 h, replicate 1)?
A: 82% and 61% and 58%

Q: And the “Population Fragmented Nuclei (%)” value (Fibroblast; 24 h, replicate 1)?
A: 35% and 32% and 34%

Q: What about the “Population Hoechst High Intensity Objects (%)” value (Fibroblast; 24 h, replicate 1) of the same compound?
A: 15% and 6% and 13%

Q: And the “Population Mitotic Cells (%)” value (Fibroblast; 24 h, replicate 1)?
A: 17% and 38% and 41%

Q: And the “Population Normal (%)” value (Fibroblast; 24 h, replicate 1)?
A: 84% and 93% and 86%

Q: And the “Population Tubulin-Different-Phenotype (%)” value (Fibroblast; 24 h, replicate 1)?
A: 54% and 82%

Q: And the “Population Apoptotic (%)” value (Fibroblast; 24 h, replicate 2)?
A: 92% and 57% and 96%

Q: What about the “Population Hoechst High Intensity Objects (%)” value (Fibroblast; 24 h, replicate 2) of the same compound?
A: 37% and 28% and 32%

Q: What about the “Population Normal (%)” value (Fibroblast; 24 h, replicate 2) of the same compound?
A: 62% and 71% and 67%

Q: And the “Total Cell Count” value (Fibroblast; 24 h, replicate 2)?
A: 98 and 77 and 69

Q: And the “Population Apoptotic (%)” value (Fibroblast; 48 h, replicate 1)?
A: 87%

Q: And the “Population Fragmented Nuclei (%)” value (Fibroblast; 48 h, replicate 1)?
A: 50%

Q: What about the “Population Healthy Nuclei (%)” value (Fibroblast; 48 h, replicate 1) of the same compound?
A: 24%

Q: And the “Population Hoechst High Intensity Objects (%)” value (Fibroblast; 48 h, replicate 1)?
A: 20%

Q: What about the “Population Membrane Permeable-Phenotype (%)” value (Fibroblast; 48 h, replicate 1) of the same compound?
A: 25%

Q: And the “Population Mitochondria Different-Phenotype (%)” value (Fibroblast; 48 h, replicate 1)?
A: 31%

Q: And the “Population Mitotic Cells (%)” value (Fibroblast; 48 h, replicate 1)?
A: 12%

Q: What about the “Population Normal (%)” value (Fibroblast; 48 h, replicate 1) of the same compound?
A: 79%

Q: What about the “Population Pyknosed Nuclei (%)” value (Fibroblast; 48 h, replicate 1) of the same compound?
A: 24%

Q: What about the “Population Tubulin-Different-Phenotype (%)” value (Fibroblast; 48 h, replicate 1) of the same compound?
A: 50%

Q: What about the “Total Cell Count” value (Fibroblast; 48 h, replicate 1) of the same compound?
A: 82

Q: What about the “Population Apoptotic (%)” value (Fibroblast; 48 h, replicate 2) of the same compound?
A: 94%

Q: What about the “Population Fragmented Nuclei (%)” value (Fibroblast; 48 h, replicate 2) of the same compound?
A: 68%

Q: And the “Population Healthy Nuclei (%)” value (Fibroblast; 48 h, replicate 2)?
A: 5%

Q: And the “Population Hoechst High Intensity Objects (%)” value (Fibroblast; 48 h, replicate 2)?
A: 14%

Q: And the “Population Membrane Permeable-Phenotype (%)” value (Fibroblast; 48 h, replicate 2)?
A: 0%

Q: What about the “Population Mitochondria Different-Phenotype (%)” value (Fibroblast; 48 h, replicate 2) of the same compound?
A: 100%

Q: And the “Population Mitotic Cells (%)” value (Fibroblast; 48 h, replicate 2)?
A: 5%

Q: And the “Population Normal (%)” value (Fibroblast; 48 h, replicate 2)?
A: 85%

Q: What about the “Population Pyknosed Nuclei (%)” value (Fibroblast; 48 h, replicate 2) of the same compound?
A: 25%

Q: And the “Population Tubulin-Different-Phenotype (%)” value (Fibroblast; 48 h, replicate 2)?
A: 75%

Q: What about the “Total Cell Count” value (Fibroblast; 48 h, replicate 2) of the same compound?
A: 78

Q: What about the “Population Fragmented Nuclei (%)” value (HEK-293T; 12 h, replicate 1) of the same compound?
A: 34% and 21% and 25%

Q: And the “Population Hoechst High Intensity Objects (%)” value (HEK-293T; 12 h, replicate 1)?
A: 26% and 14% and 21%

Q: What about the “Population Membrane Permeable-Phenotype (%)” value (HEK-293T; 12 h, replicate 1) of the same compound?
A: 14% and 13% and 0%

Q: And the “Population Normal (%)” value (HEK-293T; 12 h, replicate 1)?
A: 73% and 85% and 78%

Q: What about the “Population Pyknosed Nuclei (%)” value (HEK-293T; 12 h, replicate 1) of the same compound?
A: 52% and 47% and 73%

Q: What about the “Total Cell Count” value (HEK-293T; 12 h, replicate 1) of the same compound?
A: 695 and 596 and 237

Q: And the “Population Membrane Permeable-Phenotype (%)” value (HEK-293T; 12 h, replicate 2)?
A: 4% and 5%

Q: And the “Population Mitochondria Different-Phenotype (%)” value (HEK-293T; 12 h, replicate 2)?
A: 89% and 81% and 50%

Q: What about the “Population Normal (%)” value (HEK-293T; 12 h, replicate 2) of the same compound?
A: 77% and 79% and 94%

Q: What about the “Population Pyknosed Nuclei (%)” value (HEK-293T; 12 h, replicate 2) of the same compound?
A: 54% and 88% and 38%

Q: What about the “Population Tubulin-Different-Phenotype (%)” value (HEK-293T; 12 h, replicate 2) of the same compound?
A: 82% and 72% and 94%

Q: What about the “Population Apoptotic (%)” value (HEK-293T; 24 h, replicate 1) of the same compound?
A: 87% and 58% and 29%

Q: What about the “Population Fragmented Nuclei (%)” value (HEK-293T; 24 h, replicate 1) of the same compound?
A: 30% and 38% and 21%

Q: And the “Population Hoechst High Intensity Objects (%)” value (HEK-293T; 24 h, replicate 1)?
A: 20% and 21% and 14%

Q: What about the “Population Membrane Permeable-Phenotype (%)” value (HEK-293T; 24 h, replicate 1) of the same compound?
A: 0% and 19% and 7%

Q: And the “Population Normal (%)” value (HEK-293T; 24 h, replicate 1)?
A: 79% and 78% and 85%

Q: What about the “Population Pyknosed Nuclei (%)” value (HEK-293T; 24 h, replicate 1) of the same compound?
A: 69% and 45% and 44%

Q: What about the “Total Cell Count” value (HEK-293T; 24 h, replicate 1) of the same compound?
A: 253 and 698 and 607

Q: And the “Population Hoechst High Intensity Objects (%)” value (HEK-293T; 24 h, replicate 2)?
A: 19% and 13% and 7%

Q: And the “Population Mitochondria Different-Phenotype (%)” value (HEK-293T; 24 h, replicate 2)?
A: 69% and 78% and 54%

Q: What about the “Population Normal (%)” value (HEK-293T; 24 h, replicate 2) of the same compound?
A: 80% and 86% and 92%

Q: What about the “Population Pyknosed Nuclei (%)” value (HEK-293T; 24 h, replicate 2) of the same compound?
A: 79% and 55% and 35%

Q: And the “Population Tubulin-Different-Phenotype (%)” value (HEK-293T; 24 h, replicate 2)?
A: 100% and 87% and 94%

Q: And the “Population Apoptotic (%)” value (HEK-293T; 48 h, replicate 1)?
A: 87%

Q: And the “Population Fragmented Nuclei (%)” value (HEK-293T; 48 h, replicate 1)?
A: 37%

Q: And the “Population Healthy Nuclei (%)” value (HEK-293T; 48 h, replicate 1)?
A: 0%

Q: And the “Population Hoechst High Intensity Objects (%)” value (HEK-293T; 48 h, replicate 1)?
A: 26%

Q: What about the “Population Membrane Permeable-Phenotype (%)” value (HEK-293T; 48 h, replicate 1) of the same compound?
A: 0%

Q: And the “Population Mitochondria Different-Phenotype (%)” value (HEK-293T; 48 h, replicate 1)?
A: 0%

Q: And the “Population Mitotic Cells (%)” value (HEK-293T; 48 h, replicate 1)?
A: 12%

Q: And the “Population Normal (%)” value (HEK-293T; 48 h, replicate 1)?
A: 73%
